Shown are actives, neighbours in structure and some others; about 1.8% of the full set was active somewhere.
M4 antag = blocks acetylcholine activation of human M4 receptor. P08173. CHO-hM4 cells, ACh EC80, Fluo-8 calcium fluorescence. inhibition, % at 3 µM. 0.73% of 360,000 active. AID 624125;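 active = inhibition above its plate's cutoff, the mean inhibition of sample wells plus 3 SD, cut at about 27% in these data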
Target sequence (P08173 whole entry, looked up): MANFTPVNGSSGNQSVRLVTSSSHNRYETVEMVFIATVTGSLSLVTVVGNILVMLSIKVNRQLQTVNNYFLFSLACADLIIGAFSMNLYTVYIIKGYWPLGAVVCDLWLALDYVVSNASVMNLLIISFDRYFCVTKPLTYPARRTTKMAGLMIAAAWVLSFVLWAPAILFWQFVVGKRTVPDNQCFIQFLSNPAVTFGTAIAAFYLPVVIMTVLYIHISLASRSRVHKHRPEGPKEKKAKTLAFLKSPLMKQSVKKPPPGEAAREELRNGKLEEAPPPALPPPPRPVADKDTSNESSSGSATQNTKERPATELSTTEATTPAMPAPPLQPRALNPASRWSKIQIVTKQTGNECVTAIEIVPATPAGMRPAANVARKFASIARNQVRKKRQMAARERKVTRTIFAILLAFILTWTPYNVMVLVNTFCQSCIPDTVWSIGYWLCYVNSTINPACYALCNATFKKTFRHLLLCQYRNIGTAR
CHRM4 PAM = positive allosteric modulators of human muscarinic M4 receptor | P08173 | CHO-K1 hM4/Gqi5, Fluo-8 calcium fluorescence, ACh EC20; 0% = ACh EC20, 100% = maximal ACh | activation, % at 3 µM | 0.4% of 360,000 active;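 active = activation above its plate's cutoff, the mean activation of sample wells plus 3 SD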
M4 ag = CHRM4 agonism in calcium assay | CHO-K1 hM4/Gqi5, Fluo-8 calcium fluorescence; vehicle 0%, full acetylcholine response 100% | activation, % at 3 µM | 0.14% of 360,000 active;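 active = activation above the run mean over all test wells plus 3 SD, cut at about 32% in these data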;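 note: peak over basal fluorescence ratio per well then scaled between controls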
CHRM5 PAM = CHRM5 positive allosteric modulation; P08912; CHO-K1 hM5, Fluo-8 calcium, ACh EC20 PAM; 0% = ACh EC20, 100% = ACh EC100; activation, % at 3 µM; 0.3% of 360,000 active; AID 624038;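 active = activation above the run cutoff, the mean activation of all test compounds plus 3 SD, cut at about 18% in these data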
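system = human M5 receptor in CHO-K1 cells | reagent = EC20 acetylcholine as agonist stimulus | compound dosing = single-point, 3 µM nominal | incubation = Fluo-8 loading 80 min at 37 °C plus 30 min room temperature | detection = Fluo-8 calcium dye fluorescence, kinetic read | benchmarks = low control EC20 acetylcholine (0%), high control EC100 acetylcholine (100%)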
M5 ag = CHRM5 agonism in calcium assay | 0.19% of 360,000 active | P08912 | AID 624037 | activation, % at 3 µM | CHO-K1 hM5 cells, Fluo-8 calcium fluorescence; 0% DMSO wells, 100% maximal acetylcholine response;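 active = activation above the run's mean over test compounds plus 3 SD, cut at about 23% in these data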;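 note: signal is peak over basal fluorescence ratio across the kinetic read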
M5 antag = blocks acetylcholine activation of human M5 receptor; inhibition, % at 3 µM; 0.59% of 360,000 active; P08912; CHO-hM5 cells, Fluo-8 calcium fluorescence, ACh EC80;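 active = inhibition above a per-plate cutoff, the mean of that plate's test compounds plus 3 SD, cut at about 27% in these data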
A number is an active result; – = inactive.

SMILES	M4 antag	CHRM4 PAM	M4 ag	CHRM5 PAM	M5 ag	M5 antag
O=c1c(Cl)c(N2CCNCC2)cnn1C12CC3CC(CC(C3)C1)C2	31	–	–	–	–	–
COCCCN1CN(S(=O)(=O)c2ccc(C)cc2C)c2nc3ccccc3nc21	–	–	–	21	–	–
Cc1ccc(S(=O)(=O)c2ccc(C)cc2)cc1	–	–	–	–	–	–
CCCNNC(=O)C(O)(c1ccccc1)c1ccccc1	–	–	–	–	–	–
O=C(Oc1ccc2cccc(OC(=O)N3CCOCC3)c2c1)N1CCOCC1	–	–	–	19.4	–	–
COc1cccc(OCC(O)CN2CCN(C(c3ccccc3)c3ccccc3)CC2)c1 (centres undefined)	–	–	–	–	–	–
COc1ccc(NC(=O)NNS(=O)(=O)c2ccc(OC)c(OC)c2)c(OC)c1	–	–	–	18	–	–
CCCCN1C(=O)N(c2ccc(Cl)cc2)C(C)(O)CC1(C)C (centres undefined)	–	–	–	–	–	–
O=C(COC(=O)Cc1cccc(C(F)(F)F)c1)NCc1ccco1	–	32	–	–	–	–
Cn1c(=O)c2cc(NC(=O)NCc3ccc(Cl)cc3Cl)ccc2n1Cc1ccc(F)cc1	–	–	–	–	–	–
O=C(Nc1cccc(F)c1)Nc1cccc(Cl)c1	–	–	–	–	–	28
O=C(NC1(C(=O)O)CCCC1)c1ccccc1	–	16	–	–	–	–
CCN(CC)CCCN(C(=O)c1ccccc1C)c1nc(-c2ccc(OC)cc2)cs1	–	–	–	–	–	–
COC(=O)c1ccc(Nc2c([N+](=O)[O-])c(=O)oc3ccccc23)cc1	–	–	–	–	–	–
Cc1ccc(CNC(=O)C(NS(=O)(=O)c2cccc3nsnc23)C(C)C)cc1 (centres undefined)	–	–	–	–	–	30
CN(C(=O)CN1C(=O)/C(=C/c2ccc(F)cc2)SC1=S)C1CCS(=O)(=O)C1 (centres undefined)	–	–	–	–	–	–
CCOCCc1nnc(NC(=O)c2cc(OC)c(OC)cc2[N+](=O)[O-])s1	–	–	–	–	–	–
N#C/C(=N\Nc1ccccc1)C(N)=S	–	–	–	–	–	–
COC(=O)CSc1nc2ccc(NC(=O)CSc3nnnn3Cc3ccccc3)cc2s1	27	–	–	–	–	–
O=C1NC[C@H](CCCCN2C[C@H](Cc3ccc(O)cc3)N(CCc3ccccc3)C(=O)C2=O)N(CCC2CCCCC2)C1=O	–	–	–	–	–	–
Nc1c(C(=O)NCc2ccccc2)nnn1Cc1ccccc1	–	–	–	–	–	–
CCC1CCCCN1C(=O)COC(=O)c1cc(C)nc2ccccc12 (centres undefined)	–	–	–	–	–	–
CC(C)NC(=O)C1(C)CSCC(=O)N1CCCn1ccnc1 (centres undefined)	–	–	–	–	–	–
Cc1noc(C)c1NC(=O)N(C)C[C@H]1OCc2cnnn2CCCC(=O)N([C@H](C)CO)C[C@@H]1C	–	–	–	–	–	–
COc1ccc(-n2nc(C(=O)NCC(=O)N3CCN(Cc4ccccc4)CC3)c3ccccc3c2=O)cc1OC	–	–	–	–	–	29.3
CC(=O)c1ccc(N2CCN(C(=O)/C=C/c3ccc(S(=O)(=O)NCc4ccco4)cc3)CC2)cc1	38	–	–	–	–	–
Cc1cnc(NC(=O)Nc2ccccc2)c(C)n1	–	–	–	–	–	–
CCN(C(=O)c1cccs1)c1nc(-c2ccc(OC)cc2)cs1	–	–	–	–	–	–
CC/C(CC(C)(C)c1ccccc1)=N\O	–	–	–	–	–	–
